Bioassay records (PubChem BioAssay)
OX1R antag-1: blocks the human orexin 1 receptor. O43613. CHO/OX1R cells, Fluo-8 calcium fluorescence, orexin A. inhibition, % at 5 µM. 330,000 compounds, 0.43% hits;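 active means inhibition above its plate's threshold, mean inhibition of all tested compounds on the plate plus 3 SD, cut at about 37% in these data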;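 further: 0% = orexin A challenge wells and 100% = SB-334867-A antagonist wells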
Target sequence (O43613 whole entry, looked up): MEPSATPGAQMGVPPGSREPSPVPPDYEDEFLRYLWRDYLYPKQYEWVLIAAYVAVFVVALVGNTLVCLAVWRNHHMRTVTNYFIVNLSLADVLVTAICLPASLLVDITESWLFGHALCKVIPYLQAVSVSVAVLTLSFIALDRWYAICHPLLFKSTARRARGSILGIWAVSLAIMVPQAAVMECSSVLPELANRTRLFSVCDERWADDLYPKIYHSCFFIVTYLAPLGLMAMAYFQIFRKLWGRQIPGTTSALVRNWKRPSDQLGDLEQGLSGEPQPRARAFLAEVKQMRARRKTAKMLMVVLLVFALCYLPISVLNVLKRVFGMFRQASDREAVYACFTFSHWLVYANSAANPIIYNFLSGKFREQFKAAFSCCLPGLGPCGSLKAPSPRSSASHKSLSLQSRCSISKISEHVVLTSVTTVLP
OX1R antag-2: OX1R (human) antagonism; O43613; AID 485270; OX1R-expressing cells, FRET antagonist read-out; inhibition, % at 6.6 µM; 330,000 compounds, 1.8% hits; in the data active means inhibition mostly above about 38%, no sharp cut-off; inactive means mostly below about 40%;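 further: 0% = agonist challenge alone and 100% = reference antagonist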
CHO parental Ca: counter-screen: ATP calcium response change in parental CHO cells; parental CHO-K1, ATP-induced calcium, Fluo-8 fluorescence; inhibition, % at 5.6 µM; 330,000 compounds, 0.63% hits; AID 463079;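 active means inhibition above that plate's mean sample inhibition plus 3 SD, cut at about 26% in these data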;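 further: 0% = ATP-challenged DMSO wells and 100% = DMSO wells without ATP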
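Assay system: parental CHO cells; Read-out basis: percent inhibition of ATP-evoked calcium rise, normalized to controls; Benchmarks: ATP and no-ATP DMSO wells; Compound dosing: single nominal dose of 5.6 µM per compound; Signal: Fluo-8 calcium dye fluorescence; Also added: ATP as calcium-mobilizing challenge; Repeats: singlicate.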
GPR7 antagonist: human neuropeptides B/W receptor 1 antagonism; inhibition, % at 4.4 µM; GPR7-expressing cells, fluorescence antagonist assay; P48145; 290,000 compounds, 1.1% hits; in the data active means inhibition above about 16%, passing the limit was not always enough;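 further: cells stimulated with the agonist NPW; 0% = agonist with vehicle and 100% = vehicle without agonist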
TAAR1 ag: human TAAR1 agonism. Q96RJ0. CHO RD-HGA16 TAAR1, Fluo-8 calcium fluorescence; vehicle wells 0%, saturating PEA agonist 100%. activation, % at 3 µM. 360,000 compounds, 0.99% hits. AID 624467;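 active means activation above the mean activation of all test compounds in the run plus 3 SD, cut at about 38% in these data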
Target sequence (Q96RJ0 whole entry, looked up): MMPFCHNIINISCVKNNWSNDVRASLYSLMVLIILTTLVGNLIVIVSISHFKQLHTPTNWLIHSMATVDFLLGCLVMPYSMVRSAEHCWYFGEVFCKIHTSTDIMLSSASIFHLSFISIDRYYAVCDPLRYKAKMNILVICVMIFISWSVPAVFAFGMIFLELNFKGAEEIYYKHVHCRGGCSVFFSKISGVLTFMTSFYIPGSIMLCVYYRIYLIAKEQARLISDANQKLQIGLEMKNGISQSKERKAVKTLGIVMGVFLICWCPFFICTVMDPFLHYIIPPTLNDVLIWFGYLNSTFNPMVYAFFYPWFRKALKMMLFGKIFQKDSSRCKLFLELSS
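Assay system – CHO-derived RD-HGA16 cells with stable Gα16 and human TAAR1 · Compound dosing – one-point dosing at 3 µM (nominal) · Incubation – 17-24 h seeding, 75 min 37 °C dye, 30 min RT · Measured by – kinetic Fluo-8 calcium fluorescence · Control set – DMSO vehicle as 0%, PEA at EC100 as 100% · Repeats – single well for each compound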
TAAR1 antag: human TAAR1 antagonism; inhibition, % at 3 µM; CHO RD-HGA16 TAAR1, Fluo-8 calcium fluorescence, antagonist; 360,000 compounds, 1.5% hits;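 active means inhibition above a per-plate cutoff, the mean inhibition of test compounds on that plate plus 3 SD, cut at about 49% in these data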;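 further: 0% = DMSO plus EC80 beta-PEA response and 100% = DMSO alone without agonist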
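Test system: RD-HGA16 CHO cells with stable hTAAR1 and Gα16 / Probe or stimulus: EC80 β-phenethylamine stimulus / Times: seeding 17-24 h prior, 75-min 37 °C, 30-min RT dye loading / Detection: Fluo-8 calcium-sensitive fluorescence / Read-out basis: % inhibition scaled between DMSO and EC80 PEA controls / Repeats: singlicate, one well per test compound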
OX1R Ca confirm: OX1R (human) antagonism, confirmed | shares compounds with OX1R antag-1 | 1,100 compounds, 38% hits | inhibition, % at 5 µM | CHO/OX1R cells, orexin A calcium Fluo-8 fluorescence | AID 492963; in the data active means inhibition above about 29%;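 further: 0% = agonist challenge alone and 100% = reference antagonist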
CHO Ca counter: signal in parental CHO cells, OX1R antagonist counter-screen; shares compounds with OX1R antag-1; parental CHO-K1, ATP-induced calcium, Fluo-8 fluorescence; inhibition, % at 5.6 µM; 1,100 compounds, 9.3% hits; AID 492965;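 active means inhibition above a per-plate limit, the mean inhibition of that plate's test compounds plus 3 SD, cut at about 25% in these data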;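 further: 0% = ATP challenge with DMSO and 100% = DMSO without ATP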
OX1R HTRF conf: OX1R (human) antagonism, HTRF confirmed; OX1R-expressing cells, HTRF antagonist assay; 1,800 compounds, 49% hits; shares compounds with OX1R antag-2; inhibition, % at 6.6 µM; in the data active means inhibition above about 55%;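 further: CHO cells expressing OX1R stimulated with orexin A at about EC80; 0% = agonist challenge alone and 100% = reference antagonist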
CHO-K1 HTRF: counter-screen: parental CHO-K1 HTRF response. shares compounds with OX1R antag-2. parental CHO-K1 cells, HTRF counterscreen. inhibition, % at 6.6 µM. 1,800 compounds, 48% hits. AID 493232; in the data active means inhibition above about 17%;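 further: 0% = agonist challenge with vehicle and 100% = vehicle alone without agonist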
* hit, by the source's call; . = not tested or not shown. In the library only some 4.6% were active in any assay of this set; here they are far more common.

SMILES	OX1R antag-1	OX1R antag-2	CHO parental Ca	GPR7 antagonist	TAAR1 ag	TAAR1 antag	OX1R Ca confirm	CHO Ca counter	OX1R HTRF conf	CHO-K1 HTRF
Cc1cc(N/C(=C\C(=O)c2ccccc2)c2ccccc2)ccc1Br	.	.	.	.	-0.9	-21.6	.	.	.	.
CC1=CC(C)(C)N2C(=O)C3(NCCc4c3[nH]c3ccccc43)c3cc(C)cc1c32 (centres undefined)	-3.1	11.2	4.5	8.3	2.4	-15.3	.	.	.	.
O=C(COC(=O)c1c2c(nc3ccccc13)CCN(Cc1ccccc1)C2)Nc1c(F)cccc1F	-1.2	42.6	-4.3	5.4	12.7	38.8	.	.	.	.
Cc1ccc2cc(C)c3nnc(SCC(=O)Nc4nc5c(s4)CCCC5)n3c2c1C	34.4	84.3*	-19.6	-3.6	5.8	-16.3	40.9*	-10.4	74.8*	-0.4
COc1ccc(-c2nc3ccccc3s2)cc1O	85.5*	112.3*	-5.0	-5.8	6.8	3.0	37.4*	-2.2	97.8*	-5.3
CN1CCN(c2nc(-c3ccncc3)nc3ccccc23)CC1	-12.0	22.6	3.9	-7.9	5.5	0.5	.	.	.	.
Cc1ccc(NC(=O)C2(C)CCN2C(=O)Cc2cc(F)ccc2F)cc1 (centres undefined)	.	.	.	.	-1.5	-7.3	.	.	.	.
CCC(C)(C)NC(=O)CN(C(=O)c1csnn1)c1ccccc1-c1ccccc1	71.8*	86.9*	-23.6	-11.4	13.2	-2.0	32.4*	11.4	83.7*	3.8
Cc1cnc(CNC(=O)C2(C)CCCN2CC(C)C)cn1 (centres undefined)	.	.	.	.	0.4	1.3	.	.	.	.
COc1cc(OC)c(-c2nc3ccccc3s2)cc1OC	53.8*	94.5*	-9.6	-14.0	-2.9	-11.4	35.9*	-5.9	92.5*	9.9
COc1ccc(C)cc1NC(=O)c1ccccc1NS(=O)(=O)c1ccc(Cl)s1	22.9	62.4*	28.4	-1.3	3.5	18.6	8.6	46.2*	41.9	9.2
O=c1c2ccccc2oc2c1ccc1ccccc12	55.5*	89.8*	-35.1	.	.	.	23.4	-21.2	67.6*	-6.3
Cn1c2nc(=O)[nH]c(=O)c-2cc2ccccc21	.	.	.	.	0.9	5.5	.	.	.	.
CCOC(=O)[C@]12CCCC=C1N(Cc1ccccc1)C(=O)[C@H](CC(=O)NCCc1ccccc1OC)C2	.	.	.	.	28.4	-21.7	.	.	.	.
CN1CCN(c2ncnc3c2ncn3[C@H]2CN(Cc3ccc4c(c3)OCO4)C[C@@H](CO)O2)CC1	.	.	.	.	4.2	-0.2	.	.	.	.
O=[N+]([O-])c1cc(S(=O)(=O)C(F)(F)F)ccc1Sc1nc2ccccc2[nH]1	-3.7	59.0	-14.2	-19.3	12.9	21.2	.	.	.	.
COCCn1c(=N)c(C(=O)NCCc2ccc(OC)cc2)cc2c(=O)n3cccc(C)c3nc21	-36.4	29.5	-18.6	-5.4	2.7	-3.8	.	.	.	.
Cc1sc2ncnc(N3CCC(C(=O)N(C)CC(=O)Nc4ccc(Cl)c(C(F)(F)F)c4)CC3)c2c1C	-23.8	25.8	6.0	.	6.9	38.6	.	.	.	.
CN(Cc1c(C(=O)N/N=C/c2cccc(F)c2)nnn1-c1nonc1N)c1ccccc1	49.2	57.2*	-6.7	8.3	4.8	25.4	32.7*	-6.2	77.2*	3.8
CCOc1ccccc1N(CC(=O)NCCSCc1ccco1)S(=O)(=O)c1ccccc1	43.1*	84.3*	-21.0	10.7	0.1	50.1*	47.0*	-24.4	80.0*	-1.4
Cc1nc2ccc(-c3nc4ccccc4o3)cc2[nH]1	49.9*	105.0*	-5.7	12.0	1.4	4.8	33.4*	-2.0	93.6*	1.4
CCN(CC)c1ccc(/C=N/N2C(=O)c3ccccc3C2=O)c(O)c1	-6.1	9.0	-1.3	-6.6	0.6	16.9	.	.	.	.
CC(=O)Nc1cccc(OCC(=O)NC(C)c2ccc3ccccc3c2)c1 (centres undefined)	50.9*	89.5*	-13.0	-3.1	-1.3	7.5	62.1*	-3.8	77.9*	12.4
CC1CCC(C(C)C)C(OCC(O)CNC(C)c2ccccc2)C1 (centres undefined)	-23.2	9.8	-27.2	10.8	37.3	-7.3	.	.	.	.
CCNC(=O)c1cc2c(=O)n3cccc(C)c3nc2n(CCc2ccccc2)c1=N	-16.6	69.6	-1.9	-0.4	7.9	6.3	.	.	.	.
SMILES	OX1R antag-1	OX1R antag-2	CHO parental Ca	GPR7 antagonist	TAAR1 ag	TAAR1 antag	OX1R Ca confirm	CHO Ca counter	OX1R HTRF conf	CHO-K1 HTRF
CCCCn1c(=O)[nH]c(=O)c2c1ncn2Cc1ccco1	-15.6	19.0	-9.5	-14.4	.	.	.	.	.	.
CCC1CCCCN1S(=O)(=O)c1ccc(S(=O)(=O)N(Cc2ccccn2)CC2CCCO2)cc1 (centres undefined)	-19.7	16.8	-25.6	5.5	1.8	-10.1	.	.	.	.
CCN(CC)c1ccc(/C=N/NC(=O)c2nnn(-c3nonc3N)c2C(C)C)c(O)c1	58.8*	96.1*	-2.2	-18.8	1.5	16.4	16.0	-10.1	68.9*	5.2
CSc1cccc(NC(=O)C2CCCN2S(=O)(=O)c2ccc(Br)s2)c1 (centres undefined)	98.3*	88.8*	-7.4	-4.8	10.5	-2.1	93.0*	-15.5	90.7*	-0.8
COc1cccc(C(=O)Nc2ccc(-c3nnc(-c4ccco4)o3)cc2)c1	33.2	77.2*	-23.9	-6.4	13.3	46.8	33.9*	-6.2	71.3*	19.6*
CCOC(=O)C[n+]1c(C)sc2ccc(OC)cc21	-32.1	13.1	-2.8	8.5	.	.	.	.	.	.
CC(=O)Nc1cc(-c2ccccc2CN(C)C)cn2c(-c3ccc(F)c(Cl)c3)cnc12	.	.	.	.	-0.1	-37.6	.	.	.	.
COc1ccccc1Cc1c(-c2cccc(Cl)c2)nc2c3ccccc3ccn12	.	.	.	.	-0.5	-39.0	.	.	.	.
CSc1cccc(NC(=O)C2CCCN(S(=O)(=O)c3cccs3)C2)c1 (centres undefined)	42.5*	60.6*	-7.8	-2.1	0.4	39.9	50.1*	4.1	78.2*	-1.9
CCCCNC(=O)c1[nH]c(C)c(C(C)=O)c1C	-3.8	13.9	-1.6	-5.7	2.2	12.1	.	.	.	.
Cc1ccc(N(CC(=O)NCCc2ccc(Cl)cc2)S(=O)(=O)c2c(C)noc2C)cc1	33.6	48.6*	-31.9	-1.2	-1.3	-0.2	59.5*	-16.4	86.3*	3.2
